Laboratory results published in ChEMBL document CHEMBL4732029, “Synthesis and evaluation of bis(imino)anthracene derivatives as G-quadruplex ligands” (RSC Med Chem, 2021).

How the values were obtained:
Assay type in all cases: functional, cell-based
HeLa [1] = test: Cytotoxicity against human HeLa cells
Summary of the method: (§1)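 HeLa cells (ATCC CCL-2) were exposed to each compound at 100, 30, 10 and 1 µM for 24 h. Viability was read by PrestoBlue absorbance and normalized to a DMSO negative control; doxorubicin served as positive control. Data are mean and SEM. IC50 came from the percentage viability plotted against log concentration, with R squared reported.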

HeLa [2] = test: Cytotoxicity against human HeLa cells assessed as reduction in cell viability incubated for 24 hrs by MTT assay
HeLa [3] = test: Cytotoxicity against human HeLa cells assessed as reduction in cell viability incubated for 24 hrs by presto blue assay; summary of the method: as §1

Structure (SMILES) | IC50 (HeLa [1]) [µM] | IC50 (HeLa [3]) [µM] | further results
CN(C)CCNC(=O)c1cccn2c(=O)c3cc4ccccc4cc3nc12 | 0.46 |  | 
CN(C)c1ccc(Nc2c3ccc(NC(=O)CCN4CCCC4)cc3nc3cc(NC(=O)CCN4CCCC4)ccc23)cc1 |  |  | IC50 (HeLa [2]): 5.25 µM
C(=N\CCc1c[nH]c2ccccc12)/c1c2ccccc2c(/C=N/CCc2c[nH]c3ccccc23)c2ccccc12 |  | 30.6 | 
C(=N\CCN1CCCCC1)/c1c2ccccc2c(/C=N/CCN2CCCCC2)c2ccccc12 |  | 23.8 | 
C(=N\Cc1ccc2c(c1)OCO2)/c1c2ccccc2c(/C=N/Cc2ccc3c(c2)OCO3)c2ccccc12 |  | 18 | 
Cc1cnc(/N=C/c2c3ccccc3c(/C=N/c3ncc(C)s3)c3ccccc23)s1 |  | 20.5 | 
Cc1cc2c3c([n+](C)c4ccc(F)cc4c3c1)-c1cc(F)ccc1N2C | 0.2 |  | 
Cc1cnc(CNC(=O)c2c(=O)c3ccc(N4CCCN(C)CC4)nc3n3c2sc2ccccc23)cn1 [CX-5461] | 6.89 |  | 
COc1cccc2c1C(=O)c1c(O)c3c(c(O)c1C2=O)C[C@@](O)(C(=O)CO)C[C@@H]3O[C@H]1C[C@H](N)[C@H](O)[C@H](C)O1 [DOXORUBICIN] | 0.374 |  | 
COc1cccc2c1C(=O)c1c(O)c3c(c(O)c1C2=O)C[C@@](O)(C(=O)CO)C[C@@H]3O[C@H]1C[C@H](N2CCO[C@H](OC)C2)[C@H](O)[C@H](C)O1 [NEMORUBICIN] | 0.08 |  | 
CN1CCC[C@H]1CCNC(=O)c1cn2c3c(c(N4CCC(c5cnccn5)C4)c(F)cc3c1=O)Oc1cc3ccccc3cc1-2 (stereo partly specified) [QUARFLOXIN] | 4.44 |  | 
